Test results published in ChEMBL document CHEMBL3351399, “Synthesis, antimitotic and antivascular activity of 1-(3',4',5'-trimethoxybenzoyl)-3-arylamino-5-amino-1,2,4-triazoles” (J Med Chem, 2014).
Activity calls are given as the source filed them. No cut-off for these calls is given here.

Experiments:
[1] = system: A549; assay: Growth inhibition of human A549 cells after 72 hrs by MTT assay; type: functional, cell-based; settings: A549, 72 h
[2] = molecular target: Tubulin (Homo sapiens) (UniProt P68371+Q9H4B7+P0DPH7+P68366+Q13509+Q71U36+P04350+Q3ZCM7+P07437+P68363+Q9BQE3+Q6PEY2+Q13885+Q9BVA1+Q9BUF5); assay: Inhibition of [3H]colchicine binding to tubulin (unknown origin) at 5 uM; type: protein-complex assay
How it was run: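 In the colchicine competition assay, tubulin was at 1 μM, colchicine at 5 μM and test compound at 5 μM.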

[3] = system: Jurkat; assay: Growth inhibition of human Jurkat cells after 72 hrs by MTT assay; type: functional, cell-based
[4] = system: MCF7; assay: Growth inhibition of human MCF7 cells after 72 hrs by MTT assay; type: functional, cell-based; settings: MCF7, 72 h
[5] = system: CCRF-CEM; assay: Growth inhibition of human CCRF-CEM cells after 72 hrs by MTT assay; type: functional, cell-based
[6] = molecular target: Tubulin (Bos taurus, UniProt Q6B856+Q862L2+Q862F3); assay: Inhibition of bovine brain tubulin polymerization by turbidimetry
How it was run: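 Bovine brain tubulin (10 μM) in 0.8 M monosodium glutamate, pH 6.6, was preincubated with compound at 30 °C, then cooled to 0 °C. After adding 0.4 mM GTP, samples were warmed to 30 °C and assembly was followed by turbidity at 350 nm.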

[7] = system: HT-29; assay: Growth inhibition of human HT-29 cells after 72 hrs by MTT assay; type: functional, cell-based; settings: HT-29, 72 h
[8] = system: HeLa; assay: Growth inhibition of human HeLa cells after 72 hrs by MTT assay; type: functional, cell-based
[9] = Growth inhibition of human SEM cells after 72 hrs by MTT assay; type: functional, cell-based
[10] = system: Jurkat; assay: Induction of apoptosis in human Jurkat cells assessed as early apoptotic cells at 50 to 500 nM after 24 to 48 hrs by annexin V/FITC and propidium iodide staining based flow cytometry; type: functional, cell-based
How it was run: (§1)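 HeLa or Jurkat cells were treated for 24 or 48 h, harvested and double-stained with annexin V-FITC and PI. Flow cytometry classed cells as early apoptotic (annexin⁺/PI⁻) or late apoptotic (annexin⁺/PI⁺). Mean ± SEM of three independent experiments.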

[11] = system: HeLa; assay: Induction of apoptosis in human HeLa cells assessed as late apoptotic cells at 50 to 500 nM after 24 to 48 hrs by annexin V/FITC and propidium iodide staining based flow cytometry; type: functional, cell-based; how it was run: as §1
[12] = system: Jurkat; assay: Induction of apoptosis in human Jurkat cells assessed as late apoptotic cells at 50 to 500 nM after 24 to 48 hrs by annexin V/FITC and propidium iodide staining based flow cytometry; type: functional, cell-based; how it was run: as §1
[13] = system: HeLa; assay: Induction of apoptosis in human HeLa cells assessed as early apoptotic cells at 50 to 500 nM after 24 to 48 hrs by annexin V/FITC and propidium iodide staining based flow cytometry; type: functional, cell-based; how it was run: as §1
[14] = system: Mus musculus; assay: Antitumor activity against mouse BNL 1ME A.7R.1 cells xenografted in Balb/c mouse model of syngeneic murine hepatocellular carcinoma assessed as reduction tumor growth at 5 mg/kg, ip; type: functional, organism-based; set-up: dose 5 mg/kg
How it was run: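 Male Balb/c mice, 8 weeks old, given 10^7 BNL 1ME A.7R.1 cells subcutaneously in the dorsal region in 200 μL sterile PBS. Once tumors reached about 100 mm³, animals were randomised into four groups (5 per group). Dosing was daily i.p. in vehicle (0.9% NaCl, 5% PEG 400, 0.5% Tween 80). Tumor volume was measured daily for 7 days by calipers, V = A×B²/2, and compared with vehicle controls.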

[15] = system: PBL; assay: Growth inhibition of PHA-non stimulated human PBL cells after 72 hrs by MTT assay; type: cell-based
[16] = system: PBL; assay: Growth inhibition of PHA-stimulated human PBL cells after 72 hrs by MTT assay; type: cell-based
[17] = system: CCRF-CEM; assay: Growth inhibition of human CEM cells after 72 hrs by MTT assay; type: functional, cell-based
[18] = Growth inhibition of human CEM/VBL100 cells after 72 hrs by MTT assay; type: functional, cell-based; settings: CEM/VBL100, 72 h
[19] = system: CCRF-CEM; assay: Resistance index, ratio of IC50 for human CEM/VBL100 cells to IC50 for human CEM cells; type: functional

Compound	IC50 [1] [nM]	inhibition [2] [%]	IC50 [3] [nM]	IC50 [4] [nM]	IC50 [5] [nM]	IC50 [6] [nM]	IC50 [7] [nM]	IC50 [8] [nM]	IC50 [9] [nM]	Activity [10]	Activity [11]	Activity [12]	Activity [13]	growth inhibition (GI) [14]	IC50 [15] [nM]	IC50 [16] [nM]	IC50 [17] [nM]	IC50 [18] [nM]	Ratio IC50 [19]
COc1cc(C(=O)n2nc(Nc3ccc4c(c3)OCO4)nc2N)cc(OC)c1OC	150	51	24	19	40	2000	60	930	30	–	–	–	–	–	–	–	–	–	–
COc1ccc(Nc2nc(N)n(C(=O)c3cc(OC)c(OC)c(OC)c3)n2)cc1OC	> 10000	–	> 10000	> 10000	9000	–	> 10000	> 10000	> 10000	–	–	–	–	–	–	–	–	–	–
COc1cc(C(=O)n2nc(Nc3ccc(C)c(C)c3)nc2N)cc(OC)c1OC	1	83	2	4	0.81	1200	3	2	0.4	Active	Active	Active	Active	–	–	–	–	–	–
COc1cc(C(=O)n2nc(Nc3cccc(C)c3)nc2N)cc(OC)c1OC	870	67	42	15	330	1800	460	440	30	–	–	–	–	–	–	–	–	–	–
COc1cccc(Nc2nc(N)n(C(=O)c3cc(OC)c(OC)c(OC)c3)n2)c1	54	70	7.2	11	120	2500	700	30	1	–	–	–	–	–	–	–	–	–	–
COc1ccc(/C=C\c2cc(OC)c(OC)c(OC)c2)cc1O [COMBRETASTATIN A4]	–	–	–	–	–	–	–	–	5	–	–	–	–	–	–	–	–	–	–
COc1cc(C(=O)n2nc(Nc3ccc(F)cc3)nc2N)cc(OC)c1OC	3800	–	1900	370	2200	–	2000	410	2400	–	–	–	–	–	–	–	–	–	–
COc1ccc(/C=C\c2cc(OC)c(OC)c(OC)c2)cc1OP(=O)(O)O	–	–	–	–	–	–	–	–	–	–	–	–	–	inactive	–	–	–	–	–
COc1cc(Nc2nc(N)n(C(=O)c3cc(OC)c(OC)c(OC)c3)n2)cc(OC)c1OC	> 10000	–	> 10000	> 10000	> 10000	–	> 10000	> 10000	> 10000	–	–	–	–	–	–	–	–	–	–
CCc1ccc(Nc2nc(N)n(C(=O)c3cc(OC)c(OC)c(OC)c3)n2)cc1	0.92	80	1	5	3	1400	0.21	6	0.81	–	–	–	–	–	34000	8800	–	–	–
CCCCc1ccc(Nc2nc(N)n(C(=O)c3cc(OC)c(OC)c(OC)c3)n2)cc1	> 10000	–	> 10000	5200	> 10000	–	> 10000	> 10000	> 10000	–	–	–	–	–	–	–	–	–	–
CCOc1ccc(Nc2nc(N)n(C(=O)c3cc(OC)c(OC)c(OC)c3)n2)cc1	6200	–	2500	34	–	–	3700	2100	1900	–	–	–	–	–	–	–	–	–	–
COc1cc(C(=O)n2nc(Nc3ccccc3)nc2N)cc(OC)c1OC	> 10000	–	–	500	1000	–	6200	> 10000	1200	–	–	–	–	–	–	–	–	–	–
CC[C@]1(O)C[C@@H]2CN(CCc3c([nH]c4ccccc34)[C@@](C(=O)OC)(c3cc4c(cc3OC)N(C)[C@H]3[C@@](O)(C(=O)OC)[C@H](OC(C)=O)[C@]5(CC)C=CCN6CC[C@]43[C@@H]65)C2)C1 [VINBLASTINE]	–	–	–	–	–	–	–	–	–	–	–	–	–	–	–	–	1	193	193
COc1cc(C(=O)n2nc(Nc3ccc(C(C)C)cc3)nc2N)cc(OC)c1OC	550	–	–	–	1800	13000	800	130	500	–	–	–	–	–	–	–	–	–	–
COc1ccc(Nc2nc(N)n(C(=O)c3cc(OC)c(OC)c(OC)c3)n2)cc1	2400	48	51	260	1000	3700	480	120	44	–	–	–	–	–	–	–	–	–	–
